A selection: hits, their analogues and other compounds. The true share with any hit is near 2.3%.
TPT1 inh – inhibitors of Candida albicans tRNA 2'-phosphotransferase TPT1; 300,000 compounds, 0.81% hits; AID 1962; recombinant caTPT1, FP RNA substrate dephosphorylation; inhibition, % at 5 µM;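 active = inhibition above the mean of all tested compounds plus 3 SD, set per screening campaign, cut at about 24% in these data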;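 note: plate controls were DMSO alone for no effect and ferristatin control at 100 nM for full effect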
Rpn11 block – Rpn11 (human) deubiquitinase inhibition; O00487; human 26S proteasome, Ub4-pepOG fluorescence polarization; 20S core pre-blocked with epoxomicin; calls only at 20 µM; 360,000 compounds, 0.59% hits; AID 588493;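 active = inhibition at 20 µM, scaled to each plate's controls, above about 33%, limit read from the data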
Target sequence (O00487 whole entry, looked up): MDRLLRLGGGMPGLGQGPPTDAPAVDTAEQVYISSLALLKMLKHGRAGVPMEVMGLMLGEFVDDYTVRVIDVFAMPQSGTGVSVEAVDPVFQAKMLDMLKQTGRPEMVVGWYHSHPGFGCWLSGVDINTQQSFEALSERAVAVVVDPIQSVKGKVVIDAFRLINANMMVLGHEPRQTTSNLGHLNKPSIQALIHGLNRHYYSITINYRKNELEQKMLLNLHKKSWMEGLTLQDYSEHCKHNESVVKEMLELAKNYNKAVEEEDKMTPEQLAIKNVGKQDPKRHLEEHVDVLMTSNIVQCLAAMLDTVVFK
CRFBP-R2 agonist – agonists of human CRF-binding protein/CRF-R2 receptor complex; HEK293 CRF-R2/CRF-BP, calcium dye fluorescence (FLIPR); percent of saturating CRF peptide response; activation, % at 13.2 µM; 350,000 compounds, 0.46% hits;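 active = activation of at least 50%, plus an integration ratio under a set limit after plate pattern correction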;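 note: plate controls were neutral control wells without compound for no effect and CRF at EC100 for full effect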
CSN inh – blocks human CSN-mediated cullin deneddylation; AID 651999; Purified CSN, SCF-Nedd8-OG deneddylation, fluorescence polarization; inhibition, % at 12.5 µM; 360,000 compounds, 0.38% hits;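 active = pattern-corrected inhibition above about 35%, with an unprinted fluorescence ratio check between 0.5 and 1.5, limit read from the data, passing the limit was not always enough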;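 note: 0% = enzyme with substrate and 100% = substrate without enzyme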
Target sequence (Q92905 whole entry, looked up, one chain of several): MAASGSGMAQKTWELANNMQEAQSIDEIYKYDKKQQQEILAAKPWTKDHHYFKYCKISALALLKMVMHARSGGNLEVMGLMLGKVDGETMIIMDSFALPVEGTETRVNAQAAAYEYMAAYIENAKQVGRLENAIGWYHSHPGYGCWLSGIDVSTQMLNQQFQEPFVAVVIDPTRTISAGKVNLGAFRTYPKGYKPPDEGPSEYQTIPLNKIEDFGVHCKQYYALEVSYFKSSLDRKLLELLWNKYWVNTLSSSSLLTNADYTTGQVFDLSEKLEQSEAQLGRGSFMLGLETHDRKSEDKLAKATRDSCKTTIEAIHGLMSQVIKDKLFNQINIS
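test system = HEK293T-derived human Csn5 enzyme | amount = 0.24 nM Csn5 enzyme, final concentration | medium = Tris/NaCl/DTT buffer, pH 7.5 | schedule = 90 min reaction at room temperature | signal = FP | evaluation = inhibition of Csn5 cleavage, % | compound dosing = single dose of 12.5 µM compound with 0.25% DMSO | probe or stimulus = 10 nM SCFSkp2-Nedd8OG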
CRFBP-R2 block – antagonists of CRF-binding protein/CRF-R2 receptor complex; HEK293 CRF-R2/CRF-BP, CRF-induced calcium fluorescence; inhibition, % at 11.8 µM; 350,000 compounds, 0.59% hits; AID 588475;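 active = inhibition of the ligand-induced calcium signal above about 50% at the single tested concentration, limit read from the data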
HNF4A DNA FP – change in binding of human HNF4 alpha to DNA; P41235; HNF4a-FITC DNA binding, fluorescence polarization, 1 h; activity change, % at 10 µM; 360,000 compounds, 0.3% hits; AID 1224865; in the data active = activity change above about 30%, passing the limit was not always enough
* marks the source's active call; other numbers are inactive results; i = inactive; x = not tested or not shown; + = active, no number.

SMILES | TPT1 inh | Rpn11 block | CRFBP-R2 agonist | CSN inh | CRFBP-R2 block | HNF4A DNA FP
O=C(CSc1nnc(-c2ccco2)o1)c1ccccc1 | 1 | i | -1 | 9 | 11 | 2
CC1CCN(C(=O)c2[nH]cnc2C(=O)N[C@@H](CCCCNC(=O)OC(C)(C)C)C(=O)OC(C)(C)C)CC1 | 1 | i | -1 | -2 | 5 | -4
COC(=O)c1ccccc1-c1c2ccc(=N)cc-2oc2cc(N)ccc12 | x | i | 176* | -73 | -92 | -96
COC(=O)c1ccc(/C(O)=C(\C#N)c2nc3ccccc3s2)cc1 | 3 | i | 43 | -2 | 51* | 3
Cc1cn2c(N)c(C=C3C=C(Cl)C(=O)C(Cl)=C3)c(=O)nc2s1 | x | x | 117* | 62 | -131 | 108*
O=C(C1CCN(S(=O)(=O)c2cccnc2)CC1)N1CCCCC1 | -3 | i | -1 | 1 | -7 | -2
COc1ccc(C2=NN(C(=O)CCC(=O)O)C(c3ccc(OC)c(OC)c3)C2)cc1 (stereo not given) | -2 | i | 5 | -5 | 0 | 2
COc1ccc(NC(=O)NCCCN2CCc3ccccc3C2)cc1 | 2 | i | -2 | -3 | 52* | -1
O=C(CC1C(=O)NCCN1C(=S)Nc1ccccc1)Nc1ccc(F)cc1 (stereo not given) | 0 | i | -2 | -1 | 22 | -1
O=C(COC(=O)c1nc(Cl)ccc1Cl)NCc1ccc(Cl)cc1Cl | x | i | 0 | -1 | 7 | 0
N#CC1=C(N)OC(c2ccccc2)=C(C#N)C1c1ccc2c(c1)OCO2 (stereo not given) | -2 | i | 1 | 0 | -19 | 2
CCOC(=O)C1=CCN(S(=O)(=O)c2ccccc2)C1c1ccc(C)cc1 (stereo not given) | x | i | x | -2 | x | -7
COc1ccc(CN2CCN(c3nc4ccccc4s3)CC2)cc1 | x | i | 1 | 5 | -1 | -1
COc1ccc(Cl)cc1NC(=O)COC(=O)/C=C/c1c(C)nn(C2CCS(=O)(=O)C2)c1Cl (stereo not given) | 5 | i | 0 | -1 | 3 | -1
COc1ccc(CCNc2nc(N3CCCCC3)nc(N3CCCCC3)n2)cc1OC | -3 | i | 0 | 5 | 74* | 2
COc1ccc(Cl)cc1Nc1cc(C)nc2ccccc12 | 1 | i | -2 | -2 | 0 | 2
O=C1c2ccccc2-c2onc3ccc(NCCCn4ccnc4)c1c23 | -74 | x | 194* | x | -166 | x
COC(=O)/C=C1/S/C(=N/NC(=O)c2ccc(Cl)cc2Cl)NC1=O | -4 | i | -2 | -1 | 51* | 0
CC(C)(CNC(=O)c1ccc(Br)o1)CNC(=O)c1ccc(Br)o1 | x | i | -1 | 2 | 76* | 0
C(=C\c1ccccc1)/CN1CCN(C(c2cccc3ccccc23)c2nnnn2-c2ccc3c(c2)OCCO3)CC1 (stereo not given) | x | i | x | -2 | x | -1
Cc1c(N=C2N=C(NC(=O)c3ccc(F)cc3)c3ccccc32)c(=O)n(-c2ccccc2)n1C | 15 | x | 65* | -103 | -54 | 75*
COc1ccc(-c2cc3nc(C4CCN(C(=O)OC(C)(C)C)CC4)c(C(=O)O)cn3n2)cc1 | -1 | i | -3 | -2 | 52* | 1
Cc1noc(C)c1CSCc1ccc(Cl)cc1 | -4 | i | -3 | -3 | 76* | 0
N#CC1(NC(=O)COC(=O)CCCN=C2NS(=O)(=O)c3ccccc32)CCCCC1 | -1 | i | 2 | -1 | -36 | 3
C[C@H](CO)N1C[C@H](C)[C@@H](CN(C)C(=O)c2ccc3ccn(C)c3c2)OCc2cn(nn2)CCCC1=O | x | i | 0 | -2 | 63* | 0
SMILES | TPT1 inh | Rpn11 block | CRFBP-R2 agonist | CSN inh | CRFBP-R2 block | HNF4A DNA FP
COc1ccc(C(=O)NC(Oc2ccccc2)C(Cl)(Cl)Cl)cc1 (stereo not given) | -2 | i | 12 | -1 | 113* | -1
Cc1c(-n2c(CN3C(=O)c4ccccc4C3=O)nc3ccccc3c2=O)c(=O)n(-c2ccccc2)n1C | 2 | i | -1 | -2 | -14 | 3
Cc1cccc(CS(=O)(=O)c2nnc([C@H](Cc3ccccc3)NC(=O)OC(C)(C)C)o2)c1 | 67* | i | 14 | 0 | 12 | 5
O=C1c2nc3cc(-c4ccco4)[nH]n3c(=O)c2CN1C1CCCCC1 | 2 | i | 0 | 46* | 8 | -7
CN(C(=O)CN1C(=O)S/C(=C\c2ccccc2Cl)C1=O)C1CCS(=O)(=O)C1 (stereo not given) | -4 | i | 0 | 1 | -12 | -3
N#CC(C#N)=NNc1ccc(S(=O)(=O)N2CCCCC2)cc1 | 3 | i | 99* | -10 | 66* | -1
Cc1oc(-c2ccccc2Cl)nc1CS(=O)CC(=O)NCc1ccc2c(c1)OCO2 (stereo not given) | -2 | i | -1 | -1 | -4 | 0
CCOC(=O)C1CCN(C(=O)CN2C(=O)c3ccccc3Sc3ncccc32)CC1 | -4 | i | 1 | -2 | 15 | -1
O=C(Nc1ncc(S(=O)(=O)c2ccc([N+](=O)[O-])cc2)s1)c1ccccc1F | 3 | i | 57* | -1 | -20 | -1
O=c1c([N+](=O)[O-])cn(Cc2ccccc2)c(=O)n1Cc1ccccc1 | x | i | 56* | 0 | -75 | 0
CCN(CC)c1ccc2cc(-c3nc(-c4ccc(OC)cc4)cs3)c(=O)oc2c1 | -12 | x | 338* | x | -404 | x
Cc1cc(C(=O)N2CCN(c3ccc([N+](=O)[O-])cc3)CC2)co1 | -2 | i | 0 | 3 | 59* | 4
COc1ccc(OCCCC(=O)N(CCC2=CCCCC2)c2c(N)n(Cc3ccccc3)c(=O)[nH]c2=O)cc1 | 1 | i | 5 | 4 | 3 | 1
Cc1cc(C)cc(N(CC(=O)NC2CCCCC2)C(=O)CCCC(=O)Nc2ccccn2)c1 | -9 | i | -4 | 3 | -12 | 1
N=c1c(S(=O)(=O)c2ccc(Br)cc2)cc2c(=O)n3ccccc3nc2n1Cc1ccco1 | 13 | i | 28 | 28 | -9 | -35
O=S(=O)([N-]c1nc2ccccc2nc1-[n+]1ccc(-c2ccncc2)cc1)c1ccccc1 | -67 | i | 224* | -60 | -99 | -73
COc1ccc(/C=C/C(=O)NC(=S)NNC(=O)c2c(-c3ccccc3)noc2C)cc1 | 1 | i | 2 | 3 | 3 | -4
C/C(=N\NC(=O)c1ccc(Br)cc1)C1C(=O)c2ccccc2C1=O | 4 | i | 14 | -2 | 55* | 2

Bioassay records (PubChem BioAssay)
